Results reported in ChEMBL document CHEMBL1817556, “Substituted lactam and cyclic azahemiacetals modulate Pseudomonas aeruginosa quorum sensing” (Bioorg Med Chem, 2011).

Assays:
[1] = molecular target: T1, Transcriptional activator protein LasR (Pseudomonas aeruginosa (strain ATCC 15692 / PAO1 / 1C / PRS 101 / LMG12228), UniProt P25084); experiment: Inhibition of Pseudomonas aeruginosa LasR
T1 sequence (P25084 whole entry): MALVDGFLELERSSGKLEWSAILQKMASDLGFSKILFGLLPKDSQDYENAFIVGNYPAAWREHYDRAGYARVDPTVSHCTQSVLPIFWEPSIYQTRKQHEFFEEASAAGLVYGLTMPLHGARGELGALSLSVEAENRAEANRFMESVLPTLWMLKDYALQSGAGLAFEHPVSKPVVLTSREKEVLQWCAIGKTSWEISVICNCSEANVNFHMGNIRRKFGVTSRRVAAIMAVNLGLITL

[2] = molecular target: 3-(3-hydroxydecanoyloxy)decanoate synthase (Pseudomonas aeruginosa (strain ATCC 15692 / PAO1 / 1C / PRS 101 / LMG12228)) (UniProt Q51559); experiment: Modulation of Pseudomonas aeruginosa lacZ-fused rhlA expressed in Escherichia coli DH5alpha co-expressing Ptac-rhlR assessed as C4-AHL-induced effect at 0.20 mM after 4 hrs by beta-galactosidase assay relative to control
In short: (§1)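 rhl reporter: E. coli DH5α carrying pECP61.5 (Ptac-rhlR, PrhlA-lacZ) was grown overnight in LB with ampicillin (100 μg/ml) only, then diluted to OD600 0.150. It was induced with 1 mM IPTG, and 2 μM C4-HSL plus compound or DMSO were added at OD600 1.0. Cultures were shaken 4 h at 37 °C. β-Galactosidase activity was read in Miller units as % of the solvent sample. Triplicates per biological replicate, at least two repeats; paired two-tailed t-test.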

[3] = molecular target: T2, Acyl-homoserine-lactone synthase (Pseudomonas aeruginosa (strain ATCC 15692 / PAO1 / 1C / PRS 101 / LMG12228)) (UniProt P33883); experiment: Modulation of Pseudomonas aeruginosa lacZ-fused lasI expressed in Escherichia coli DH5alpha co-expressing pBAD-lasR assessed as 3-oxo-C12-AHL-induced effect at 0.40 mM after 3 hrs by beta-galactosidase assay relative to control
T2 sequence (whole entry): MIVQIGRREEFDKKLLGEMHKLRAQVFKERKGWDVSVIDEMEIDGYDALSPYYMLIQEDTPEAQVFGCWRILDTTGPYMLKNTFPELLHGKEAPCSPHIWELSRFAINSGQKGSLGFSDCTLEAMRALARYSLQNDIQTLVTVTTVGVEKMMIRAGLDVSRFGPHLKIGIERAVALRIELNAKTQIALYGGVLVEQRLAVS
In short: (§2)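 E. coli DH5α carrying pSC11 (PlasI-lacZ translational fusion) and pJN105L (PBAD-lasR) was grown overnight in LB with ampicillin (100 μg/ml) and gentamicin (15 μg/ml), then diluted to OD600 0.150. Arabinose (0.2% w/v), 3-oxo-C12-AHL (2 μM) and test compound or DMSO were added. Cultures were shaken 3 h at 37 °C. β-Galactosidase activity was read in Miller units and expressed as % of the solvent sample. Triplicates per biological replicate, repeated at least twice; paired two-tailed t-test.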

[4] = molecular target: T2, Acyl-homoserine-lactone synthase (Pseudomonas aeruginosa (strain ATCC 15692 / PAO1 / 1C / PRS 101 / LMG12228)); experiment: Modulation of Pseudomonas aeruginosa lacZ-fused lasI expressed in Escherichia coli DH5alpha co-expressing pBAD-lasR assessed as 3-oxo-C12-AHL-induced effect at 0.60 mM after 3 hrs by beta-galactosidase assay relative to control; in short: as §2
[5] = molecular target: 3-(3-hydroxydecanoyloxy)decanoate synthase (Pseudomonas aeruginosa (strain ATCC 15692 / PAO1 / 1C / PRS 101 / LMG12228)) (UniProt Q51559); experiment: Modulation of Pseudomonas aeruginosa lacZ-fused rhlA expressed in Escherichia coli DH5alpha co-expressing Ptac-rhlR assessed as C4-AHL-induced effect at 0.60 mM after 4 hrs by beta-galactosidase assay relative to control
In short: (§3)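 E. coli DH5α carrying pECP61.5 (Ptac-rhlR, PrhlA-lacZ), grown overnight in LB with ampicillin 100 μg/ml and diluted to OD600 0.150. At OD600 1.0, 1 mM IPTG, 2 μM C4-HSL and compound or DMSO were added. Cultures were shaken 4 h at 37 °C, then β-galactosidase was read in Miller units. Activity is % of solvent sample, from triplicates per biological replicate, with at least two repeats.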

[6] = molecular target: 3-(3-hydroxydecanoyloxy)decanoate synthase (Pseudomonas aeruginosa (strain ATCC 15692 / PAO1 / 1C / PRS 101 / LMG12228)) (UniProt Q51559); experiment: Modulation of Pseudomonas aeruginosa lacZ-fused rhlA expressed in Escherichia coli DH5alpha co-expressing Ptac-rhlR assessed as C4-AHL-induced effect at 0.80 mM after 4 hrs by beta-galactosidase assay relative to control; in short: as §3
[7] = molecular target: T2, Acyl-homoserine-lactone synthase (Pseudomonas aeruginosa (strain ATCC 15692 / PAO1 / 1C / PRS 101 / LMG12228)); experiment: Modulation of Pseudomonas aeruginosa lacZ-fused lasI expressed in Escherichia coli DH5alpha co-expressing pBAD-lasR assessed as 3-oxo-C12-AHL-induced effect at 0.80 mM after 3 hrs by beta-galactosidase assay relative to control; in short: as §2
[8] = molecular target: 3-(3-hydroxydecanoyloxy)decanoate synthase (Pseudomonas aeruginosa (strain ATCC 15692 / PAO1 / 1C / PRS 101 / LMG12228)) (UniProt Q51559); experiment: Modulation of Pseudomonas aeruginosa lacZ-fused rhlA expressed in Escherichia coli DH5alpha co-expressing Ptac-rhlR assessed as C4-AHL-induced effect at 0.40 mM after 4 hrs by beta-galactosidase assay relative to control; in short: as §1
[9] = molecular target: T2, Acyl-homoserine-lactone synthase (Pseudomonas aeruginosa (strain ATCC 15692 / PAO1 / 1C / PRS 101 / LMG12228)); experiment: Modulation of Pseudomonas aeruginosa lacZ-fused lasI expressed in Escherichia coli DH5alpha co-expressing pBAD-lasR assessed as 3-oxo-C12-AHL-induced effect at 0.20 mM after 3 hrs by beta-galactosidase assay relative to control; in short: as §2

CCCCCCCCCCCC(=O)N[C@H]1CCOC1=O
IC50 [1]: 40 nM

CCCCCCCCCC(=O)CC(=O)NC1CCCCC1=O (configuration not stated)
IC50 [1]: 10000 nM

O=C(Cc1cccc([N+](=O)[O-])c1)N[C@H]1CCOC1=O
IC50 [1]: 610 nM

CCCCCCCCCCCC(=O)N[C@H]1CCSC1=O
IC50 [1]: 40 nM

CCCCCCSC[C@H]1NC(O)[C@H](O)[C@@H]1O (mixture of isomers)
Activity [2]: 94%
Activity [3]: 68%
Activity [4]: 51%
Activity [5]: 109%
Activity [6]: 116%
Activity [7]: 42%
Activity [8]: 105%
Activity [9]: 84%
